Data reported in ChEMBL document CHEMBL4052634, “Covalent inhibitors of LgtC: A blueprint for the discovery of non-substrate-like inhibitors for bacterial glycosyltransferases” (Bioorg Med Chem, 2017).
Activity calls are given as the source filed them.

Tests used:
[1] = Binding affinity to L-cysteine assessed as covalent adduct formation at 0.06 mmol by 1H NMR analysis; details: TDE = time-dependent effect
Method in brief: (§1)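 Amino acid (0.06 mmol; cysteine in d6-DMSO, serine in D2O) added to inhibitor (0.06 mmol) in d6-DMSO in an NMR tube, mixed by shaking; 1H-NMR (400 MHz) recorded at 298 K at time points from 0-190 min to follow adduct formation.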

[2] = biological target: Intestinal-type alkaline phosphatase (Bos taurus) (UniProt P19111); experiment: Inhibition of calf intestinal alkaline […] at 0.1 to 100 uM using UDP as substrate after 20 mins by malachite green dye-based assay
[3] = system: Neisseria meningitidis; experiment: Inhibition of Neisseria meningitidis alpha-1,4-galactosyltransferase assessed as enzyme activity at 100 uM using beta-lactose as substrate preincubated for 10 mins in presence of UDP-Gal donor followed by substrate addition incubated for 20 mins measured before diafiltration by colorimetric analysis (reference value: 84%)
Method in brief: (§2)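 DTT-activated LgtC pre-incubated with inhibitor (100 µM) or DMSO plus UDP-Gal 28 µM, 10 min at 30 °C; lactose 2 mM added, 20 min at 30 °C. Activity measured in samples taken before, and after diafiltration (10 kDa cut-off, 4 °C, two 50 min spins with one HEPES pH 7.0 wash), under standard conditions (2 mM lactose, 28 µM UDP-Gal, 20 min, 30 °C), malachite green readout.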

[4] = Inhibition of Neisseria meningitidis alpha-1,4-galactosyltransferase using lactose as substrate in presence of UDP-Gal measured after 20 min by malachite green dye-based assay
Method in brief: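 Recombinant LgtC, pre-activated with DTT (10 mM, 1:1, 30 min, 30 °C). Reaction contained MnCl2 5 mM, CIP 10 U/mL, lysozyme 1 mg/mL, Triton 0.01%, 13 mM HEPES pH 7.0, lactose 2 mM, inhibitor 0.1–100 µM (10% DMSO final), UDP-Gal 28 µM. No pre-incubation; 20 min at 30 °C. Released phosphate read by malachite green at 620 nm against a UDP calibration curve. Turnover adjusted to 20–50%. IC50 from sigmoidal fit of background-corrected % activity; at least triplicate.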

[5] = system: Neisseria meningitidis; experiment: Binding affinity to Neisseria meningitidis alpha-1,4-galactosyltransferase assessed as covalent adduct formation at 100 uM after 20 mins by mass spectrometric analysis
Method in brief: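 LgtC stock without DTT activation, diluted in 13 mM HEPES pH 7.0, incubated with inhibitor (100 or 50 µM, added in DMSO; 10% final DMSO) for 20 min at 30 °C; samples injected directly for electrospray MS to detect protein-inhibitor adducts.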

[6] = Binding affinity to L-serine assessed as covalent adduct formation at 0.06 mmol by 1H NMR analysis; method in brief: as §1
[7] = Binding affinity to L-lysine assessed as adduct formation at 0.06 mmol by 1H NMR analysis
Method in brief: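 Lysine (0.06 mmol in D2O) mixed with inhibitor (0.06 mmol) in d6-DMSO in an NMR tube by shaking; 1H-NMR spectra at 400 MHz, 298 K, taken at time points over 0-190 min.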

[8] = system: Neisseria meningitidis; experiment: Inhibition of Neisseria meningitidis alpha-1,4-galactosyltransferase at 0.1 to 100 uM using lactose as substrate after 20 mins in presence of UDP-Gal and measured in presence of varying acceptor concentration by malachite green dye-based assay
Method in brief: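 Activated LgtC with inhibitor (0.1-100 µM), UDP-Gal 28 µM, lactose varied 2-50 mM, MnCl2 5 mM, CIP 10 U/ml, lysozyme 1 mg/ml, 0.01% Triton in 13 mM HEPES pH 7.0, no pre-incubation; 20 min at 30 °C, donor turnover 20-50%; malachite green detection of UDP; triplicate.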

[9] = system: Neisseria meningitidis; experiment: Competitive inhibition of Neisseria meningitidis alpha-1,4-galactosyltransferase at 1 to 5 uM using lactose as substrate measured after 20 mins in presence of fixed concentration of UDP-Gal donor and varying concentration of lactose acceptor by Dixon/Cornish-Bowden plot analysis
Method in brief: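 Acceptor kinetics using standard protocol without pre-incubation: DTT-activated LgtC, UDP-Gal fixed at 100 µM, inhibitor 1, 2, 3, 4, 5 µM, lactose 5, 15, 25 mM, with 5 mM MnCl2, CIP 10 U/ml, lysozyme 1 mg/ml, 0.01% Triton, 13 mM HEPES pH 7.0, 10% DMSO; 20 min at 30 °C, donor turnover <10%; UDP released read by malachite green.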

[10] = system: Neisseria meningitidis; experiment: Inhibition of Neisseria meningitidis alpha-1,4-galactosyltransferase C246S mutant expressed in Escherichia coli BL21(DE3) at 100 uM using lactose as substrate in presence of UDP-Gal measured after 20 min by malachite green dye-based assay
Method in brief: (§3)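 Mutant LgtC (His-tag purified, Superdex 200), DTT-activated (10 mM, 1:1, 30 min, 30 °C), no pre-incubation with inhibitor. Final: 2 mM lactose, 28 µM UDP-Gal, 5 mM MnCl2, phosphatase CIP 10 U/mL, lysozyme 1 mg/mL, 0.01% Triton, 13 mM HEPES pH 7.0, 10% DMSO; 20 min, 30 °C. UDP read at 620 nm vs UDP calibration, background-corrected; triplicate.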

[11] = system: Neisseria meningitidis; experiment: Inhibition of Neisseria meningitidis alpha-1,4-galactosyltransferase C246A mutant expressed in Escherichia coli BL21(DE3) at 100 uM using lactose as substrate in presence of UDP-Gal measured after 20 min by malachite green dye-based assay; method in brief: as §3
[12] = species: Bos taurus; experiment: Inhibition of bovine beta-1,4-galactosyltransferase at 100 uM using GLcNAc as substrate in presence of UDP-Gal measured after 20 mins by malachite green dye-based assay
[13] = biological target: T1, Galactoside alpha-(1,2)-fucosyltransferase 2 (Homo sapiens) (UniProt Q10981); experiment: Inhibition of human fucosyltransferase2 at 150 uM using alpha-lactose as substrate in presence of GDP-Fuc measured after 20 mins by malachite green dye-based assay
T1 sequence (whole entry): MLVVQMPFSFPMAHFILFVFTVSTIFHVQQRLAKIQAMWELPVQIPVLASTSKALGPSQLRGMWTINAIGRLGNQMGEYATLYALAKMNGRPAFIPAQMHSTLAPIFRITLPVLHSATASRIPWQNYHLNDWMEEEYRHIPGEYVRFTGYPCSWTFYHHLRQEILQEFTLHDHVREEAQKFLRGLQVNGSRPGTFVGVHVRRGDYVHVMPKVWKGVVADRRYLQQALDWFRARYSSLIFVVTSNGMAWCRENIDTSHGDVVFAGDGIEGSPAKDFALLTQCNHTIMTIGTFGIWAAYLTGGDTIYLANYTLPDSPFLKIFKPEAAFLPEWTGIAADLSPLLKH

[14] = system: Pasteurella multocida; experiment: Inhibition of Pasteurella multocida alpha-2,3-sialyltransferase at 150 uM using beta-lactose as substrate in presence of CMP-Neu5Ac measured after 20 mins by malachite green dye-based assay
[15] = system: Neisseria meningitidis; experiment: Inhibition of Neisseria meningitidis alpha-1,4-galactosyltransferase assessed as enzyme activity at 100 uM using beta-lactose as substrate in presence of UDP-Gal donor/lactose acceptor incubated for 20 mins measured after diafiltration by colorimetric analysis (reference value: 85 %); method in brief: as §2
[16] = system: Neisseria meningitidis; experiment: Inhibition of Neisseria meningitidis alpha-1,4-galactosyltransferase at 25 to 100 uM using lactose as substrate preincubated for 10 mins in presence of UDP-Gal followed by substrate addition measured after 20 mins
Method in brief: (§4)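 LgtC pre-incubated 10 min at 30 °C with inhibitor (DMSO, 10% final) and UDP-Gal 28 µM in 13 mM HEPES pH 7.0 with MnCl2 5 mM, CIP 10 U/mL, lysozyme 1 mg/mL, 0.01% Triton; lactose 2 mM then added, 20 min at 30 °C; malachite green absorbance at 620 nm converted via UDP calibration; triplicate.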

[17] = system: Neisseria meningitidis; experiment: Inhibition of Neisseria meningitidis alpha-1,4-galactosyltransferase at 25 to 50 uM using lactose as substrate preincubated for 10 mins in presence of UDP-Gal followed by substrate addition measured after 20 mins; method in brief: as §4

Sequence of Intestinal-type alkaline phosphatase (Bos taurus) (P19111 20-506 limits assumed): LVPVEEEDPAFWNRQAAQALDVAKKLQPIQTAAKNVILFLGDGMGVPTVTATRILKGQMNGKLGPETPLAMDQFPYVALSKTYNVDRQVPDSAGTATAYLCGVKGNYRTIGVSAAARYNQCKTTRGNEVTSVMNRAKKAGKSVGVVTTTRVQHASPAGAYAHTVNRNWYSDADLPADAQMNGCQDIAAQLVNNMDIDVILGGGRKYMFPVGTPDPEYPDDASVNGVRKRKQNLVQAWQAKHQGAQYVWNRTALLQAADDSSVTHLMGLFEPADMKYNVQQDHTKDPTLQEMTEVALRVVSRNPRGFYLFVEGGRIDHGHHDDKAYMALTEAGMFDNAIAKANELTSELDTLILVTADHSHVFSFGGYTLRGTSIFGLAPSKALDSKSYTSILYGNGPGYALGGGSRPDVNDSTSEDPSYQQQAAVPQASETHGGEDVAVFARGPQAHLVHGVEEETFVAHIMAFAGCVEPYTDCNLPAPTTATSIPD

Row | Structure (SMILES) | Activity [1] | inhibition [2] | inhibition [3] [%] | IC50 [4] [µM] | Activity [5] | Activity [6] | Activity [7] | inhibition [8] | inhibition [9] | inhibition [10] | inhibition [11] | inhibition [12] | inhibition [13] | inhibition [14] | inhibition [15] [%] | inhibition [16] | inhibition [17]
1 | CC1=NN(c2ccccc2)C(=O)/C1=C\c1ccccc1C(F)(F)F | Tde | inactive | 30 | 27 | Active | inactive | inactive | inactive | Active | Active | inactive | inactive | inactive | inactive | 23 |  | 
2 | COc1ccc(/C=C2\SC(=S)N(c3ccccc3)C2=O)cc1Br |  |  |  |  |  |  |  |  |  |  |  |  |  |  |  | inactive | inactive
3 | Cc1nn(-c2ccccc2)c(O)c1Cc1ccccc1C(F)(F)F |  |  |  |  |  |  |  |  |  |  |  |  |  |  |  | inactive | 
